Measured values: ChEMBL document CHEMBL4017498, “Pilot in Vivo Structure-Activity Relationship of Dihydromethysticin in Blocking 4-(Methylnitrosamino)-1-(3-pyridyl)-1-butanone-Induced O6-Methylguanine and Lung Tumor in A/J Mice” (J Med Chem, 2017)

Columns and labels:
Mus musculus [1] = experiment: Toxicity in NNK-induced long-term lung adenoma A/J mouse model assessed as effect on liver weight at 25 ppm administered with AIN-M powder for […] followed by NNK induction on day 7 at 100 mg/kg during compound dosing and […] post last dose measured after day 119 relative to body weight; assay type: organism-based; details: in vivo, po
How it was run: (§1)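 Female A/J mice fed AIN-93G diet with compound at 25 ppm. NNK given i.p. at 100 and 67 mg/kg on Day 7 and Day 14. Switched to AIN-M diet 24 h after the last NNK. On Day 119, mice were weighed, euthanized with CO2, and livers excised and weighed. Relative liver weight is liver weight divided by bodyweight for each mouse.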

Mus musculus [2] = experiment: Reduction in NNK-induced long-term lung adenoma formation in A/J mouse at 25 ppm administered with AIN-M powder […] followed by NNK induction on day 7 at 100 mg/kg during compound dosing and […] post last dose measured after day 119 relative to control; assay type: functional; parameters: scale not given: the % may be the effect or the level left
How it was run: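 Female A/J mice fed AIN-93G powder diet with compound at 25 ppm (added in ethanol, vacuum-dried, dose checked by HPLC). NNK in saline given i.p. at 100 and 67 mg/kg on Day 7 and Day 14. Treated diet stopped 24 h after the last NNK, then AIN-M diet. On Day 119, surface lung adenomas were counted blinded by a pathologist. Mean ± SD; one-way ANOVA with Dunnett's test vs NNK control.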

Mus musculus [3] = experiment: Toxicity in NNK-induced long-term lung adenoma A/J mouse model assessed as effect on body weight at 25 ppm administered with AIN-M powder […] followed by NNK induction on day 7 at 100 mg/kg during compound dosing and […] at 67 mg/kg post last dose measured every once a week during compound dosing; assay type: organism-based; details: in vivo, po
How it was run: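 Female A/J mice fed AIN-93G diet with compound at 25 ppm. NNK given i.p. at 100 mg/kg on Day 7 and 67 mg/kg on Day 14. Treated diet ended 24 h after the last NNK, followed by AIN-M diet. Bodyweight recorded once weekly and food intake twice weekly through Day 119.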

Mus musculus [4] = experiment: Reduction in NNK-induced O6-methylguanine DNA adduct formation in A/J mouse lung at 200 ppm administered with AIN-93 G powder for 7 days followed by NNK-induction on day 7 post dose measured after 4 hrs by LC-ESI-MS/MS method relative to control; assay type: functional; parameters: scale not given: the % may be the effect or the level left
How it was run: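 Female A/J mice (6–7 weeks, one-week acclimation) fed AIN-93G powdered diet with 200 ppm compound from Day 0 (ethanol-processed diet for controls; n=3 per treatment, n=6 NNK control). Single i.p. NNK, 100 mg/kg in saline, on Day 7; lungs collected 4 h later. DNA isolated from half lung; O6-mG quantified by LC-MS/MS. Mean ± SD; one-way ANOVA with Dunnett's test versus NNK control.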

Mus musculus [5] = experiment: Toxicity in NNK-induced long-term lung adenoma A/J mouse model assessed as effect on liver weight at 25 ppm administered with AIN-M powder […] followed by NNK induction on day 7 at 100 mg/kg during compound dosing and […] post last dose measured after day 119; assay type: organism-based; details: in vivo, po; how it was run: as §1
[6] = Drug level in mouse liver microsomes treated with (+)DHM assessed as CYP450-mediated compound formation by LC-MS/MS method; assay type: ADME
Liver [7] = experiment: Drug metabolism in mouse liver microsomes assessed as 7-(benzo[d][1,3]dioxol-5-yl)-5-hydroxy-3-methoxyhept-2-enoic acid formation by LC-MS/MS method; assay type: ADME, microsome
[8] = Drug metabolism in mouse liver microsomes assessed as CYP450-mediated 7-(3,4-dihydroxyphenyl)-5-hydroxy-3-methoxyhept-2-enoic acid formation by LC-MS/MS method; assay type: ADME
Liver [9] = experiment: Drug level in mouse liver microsomes treated with (+)DHM by LC-MS/MS method; assay type: ADME, microsome

Row | SMILES | Activity (Mus musculus [1]) | Activity (Mus musculus [2]) | Activity (Mus musculus [3]) | Activity (Mus musculus [4]) | Activity (Mus musculus [5]) | further results
1 | COC1=CC(=O)OC(CCc2ccc3c(c2)CCC3)C1 (stereo not given) | Non-Toxic | 10.1% | Non-Toxic | 29.6% | Non-Toxic | 
2 | COC1=CC(=O)CC(CCc2ccc3c(c2)CCC3)C1 (stereo not given) |  |  |  | 11.8% |  | 
3 | CO/C(=C/C(=O)O)CC(O)CCc1ccc(O)c(O)c1 (stereo not given) |  |  |  |  |  | Drug metabolism [6]: Metabolite_Detected
4 | COC1=CC(=O)CC(CCc2ccc3c(c2)OCO3)C1 (stereo not given) | Non-Toxic | 89.4% | Non-Toxic | 63.8% | Non-Toxic | 
5 | COC1=CC(=O)OC(CCc2ccc3c(c2)OCO3)C1 (racemic) | Non-Toxic | 94.2% | Non-Toxic | 72.3% | Non-Toxic | 
6 | COC1=CC(=O)O[C@@H](CCc2ccc3c(c2)OCO3)C1 [DIHYDROMETHYSTICIN] |  |  |  |  |  | Drug metabolism (Liver [7]): Metabolite_Detected; Drug metabolism [8]: Metabolite_Detected
7 | COC1=CC(=O)OC(CCc2ccccc2)C1 (racemic) | Non-Toxic | 6.3% | Non-Toxic | 16.4% | Non-Toxic | 
8 | CO/C(=C/C(=O)O)CC(O)CCc1ccc2c(c1)OCO2 (stereo not given) |  |  |  |  |  | Drug metabolism (Liver [9]): Metabolite_Detected
